Reference: ChEMBL document CHEMBL1121923, “N2- and C-7 substituted actinomycin D analogues: synthesis, DNA-binding affinity, and biochemical and biological properties. Structure-activity relationship” (J Med Chem, 1981)
Converted amounts (≈) assume the structure as drawn.

Columns and labels:
CCRF-CEM = experiment: In vitro antitumor activity against human lymphoblastic leukemia cells.; type: functional; settings: for IC50: read-out: ID50 (the source's name)
Procedure, shortened: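 Human lymphoblastic leukemia CCRF-CEM cells grown in suspension culture; growth inhibition in vitro; ID50 (ng/mL) reported as the 50% inhibitory dose.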

P388 [1] = experiment: Percent of increased life span of P388 cells implanted CDF1 male mice; type: functional, Mus musculus
Procedure, shortened: (§1)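 CDF1 male mice, groups of seven, given 10^6 P388 cells ip on day 0; drug ip in 5% DMSO–saline on days 1, 5 and 9; controls received vehicle; range of doses tested, optimal nontoxic dose listed; median survival time; %ILS = (treated − control)/control × 100; average of two or more experiments.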

P388 [2] = experiment: Optimal dose for antitumor activity was measured in P388 cells of CDF1 male mice in vivo; Highest dose tested; type: functional, Mus musculus; procedure, shortened: as §1
P388 [3] = experiment: Median survival time of the P388 cells implanted CDF1 male mice in vivo; type: functional, Mus musculus; procedure, shortened: as §1
P388 [4] = experiment: Concentration required for 50% inhibition of incorporation of labeled uridine by P388 cells for the synthesis of RNA (in vitro); type: functional; settings: Mus musculus, read-out: ED50 (the source's name)
P388 [5] = experiment: Concentration required for 50% inhibition of incorporation of labeled thymidine by p388 cells for synthesis of DNA (in vitro); type: functional; settings: Mus musculus, read-out: ED50 (the source's name)
P388 [6] = experiment: Concentration required for 50% inhibition of incorporation of labeled uridine by P388 cells for the synthesis of RNA (in vitro); Not determined because of lack of DNA binding; type: functional, cell-based; settings: Mus musculus
P388 [7] = experiment: Concentration required for 50% inhibition of incorporation of labeled thymidine by p388 cells for synthesis of DNA (in vitro); Not determined because of lack of DNA binding; type: functional, cell-based; settings: Mus musculus
Calf thymus DNA [8] = experiment: Apparent number of binding sites per base pairs in DNA; Not measurable; type: nucleic-acid assay; settings: Bos taurus
Procedure, shortened: (§2)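 Calf thymus DNA; spectral titration; binding isotherms in 0.01 M phosphate buffer, pH 7.0, 20 °C; Kapp (per base pair) and Bapp (drug binding sites per base pair) taken from Scatchard plot.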

Calf thymus DNA [9] = experiment: Apparent binding constant against calf thymus DNA-drug complex; Not measurable; type: nucleic-acid assay; settings: Bos taurus; procedure, shortened: as §2
P388 [10] = experiment: Concentration required for 50% inhibition of incorporation of labeled uridine by P388 cells for the synthesis of RNA (in vitro); e indicates values are high and variable; type: functional, cell-based; settings: Mus musculus
P388 [11] = experiment: Concentration required for 50% inhibition of incorporation of labeled thymidine by p388 cells for synthesis of DNA (in vitro); e indicates values are high and variable; type: functional, cell-based; settings: Mus musculus
P388 [12] = experiment: Optimal dose for antitumor activity was measured in P388 cells of CDF1 male mice in vivo; type: functional; settings: Mus musculus; procedure, shortened: as §1

| SMILES | IC50 (CCRF-CEM) [µg/mL] | ILS (P388 [1]) [%] | Highest dose tested (P388 [2]) [mg/kg] | MST (P388 [3]) [days] | Bapp (Calf thymus DNA [8]) | K app (Calf thymus DNA [9]) | other results |
| --- | --- | --- | --- | --- | --- | --- | --- |
| CCCCCCCOc1cc(C(=O)N[C@@H]2C(=O)N[C@H](C(C)C)C(=O)N3CCC[C@H]3C(=O)N(C)CC(=O)N(C)[C@@H](C(C)C)C(=O)O[C@@H]2C)c2nc3c(C(=O)N[C@@H]4C(=O)N[C@H](C(C)C)C(=O)N5CCC[C@H]5C(=O)N(C)CC(=O)N(C)[C@@H](C(C)C)C(=O)O[C@@H]4C)c(N)c(=O)c(C)c-3oc2c1C | 3 (≈ 2.19 µM) | 24 | 0.9 | 13 |  |  |  |
| CCCCCNc1c(C(=O)N[C@@H]2C(=O)N[C@H](C(C)C)C(=O)N3CCC[C@H]3C(=O)N(C)CC(=O)N(C)[C@@H](C(C)C)C(=O)O[C@@H]2C)c2nc3c(C(=O)N[C@@H]4C(=O)N[C@H](C(C)C)C(=O)N5CCC[C@H]5C(=O)N(C)CC(=O)N(C)[C@@H](C(C)C)C(=O)O[C@@H]4C)ccc(C)c3oc-2c(C)c1=O | 1.6 (≈ 1.21 µM) | 18 | 1.15 | 13 |  |  |  |
| Cc1c2oc3c(C)ccc(C(=O)N[C@@H]4C(=O)N[C@H](C(C)C)C(=O)N5CCC[C@H]5C(=O)N(C)CC(=O)N(C)[C@@H](C(C)C)C(=O)O[C@@H]4C)c3nc-2c(C(=O)N[C@@H]2C(=O)N[C@H](C(C)C)C(=O)N3CCC[C@H]3C(=O)N(C)CC(=O)N(C)[C@@H](C(C)C)C(=O)O[C@@H]2C)c(NCCCCCN)c1=O | 0.85 (≈ 0.634 µM) | 64 | 1.8 | 18 |  |  | EC50 (P388 [4]): 460 nM; EC50 (P388 [5]): > 4600 nM |
| CCCCCCNc1c(C(=O)N[C@@H]2C(=O)N[C@H](C(C)C)C(=O)N3CCC[C@H]3C(=O)N(C)CC(=O)N(C)[C@@H](C(C)C)C(=O)O[C@@H]2C)c2nc3c(C(=O)N[C@@H]4C(=O)N[C@H](C(C)C)C(=O)N5CCC[C@H]5C(=O)N(C)CC(=O)N(C)[C@@H](C(C)C)C(=O)O[C@@H]4C)ccc(C)c3oc-2c(C)c1=O | 3 (≈ 2.24 µM) | 0 | 1.2 | 11 |  |  |  |
| CCCCCCNc1c(C(=O)N[C@H]2C(=O)N[C@@H](C(C)C)C(=O)N3CCC[C@H]3C(=O)N(C)CC(=O)N(C)[C@H](C(C)C)C(=O)O[C@H]2C)c2nc3c(C(=O)N[C@@H]4C(=O)N[C@H](C(C)C)C(=O)N5CCC[C@@H]5C(=O)N(C)CC(=O)N(C)[C@@H](C(C)C)C(=O)O[C@@H]4C)ccc(C)c3oc-2c(C)c1=O |  |  |  |  |  |  | ED50 (P388 [6]): Not measurable; ED50 (P388 [7]): Not measurable |
| Cc1c2oc3c(C)c(OC(=O)Cc4ccc(Cl)c(Cl)c4)cc(C(=O)N[C@@H]4C(=O)N[C@H](C(C)C)C(=O)N5CCC[C@@H]5C(=O)N(C)CC(=O)N(C)[C@@H](C(C)C)C(=O)O[C@@H]4C)c3nc-2c(C(=O)N[C@H]2C(=O)N[C@@H](C(C)C)C(=O)N3CCC[C@H]3C(=O)N(C)CC(=O)N(C)[C@H](C(C)C)C(=O)O[C@H]2C)c(N)c1=O |  |  |  |  | Not measurable | Not measurable | ID50 (CCRF-CEM): 0.65 µg/mL (≈ 0.446 µM); ED50 (P388 [10]): High and variable values; ED50 (P388 [11]): High and variable values; ILS (P388 [1]; Mus musculus): 100%; MST (P388 [3]; Mus musculus): 21 days; Optimal dose (P388 [12]): 0.5 mg/kg |
| Cc1c2oc3c(C)ccc(C(=O)N[C@@H]4C(=O)N[C@H](C(C)C)C(=O)N5CCC[C@@H]5C(=O)N(C)CC(=O)N(C)[C@@H](C(C)C)C(=O)O[C@@H]4C)c3nc-2c(C(=O)N[C@H]2C(=O)N[C@@H](C(C)C)C(=O)N3CCC[C@H]3C(=O)N(C)CC(=O)N(C)[C@H](C(C)C)C(=O)O[C@H]2C)c(NCCCCCCCCN)c1=O |  |  |  |  |  |  | ED50 (P388 [6]): Not measurable; ED50 (P388 [7]): Not measurable |
| Cc1c2oc3c(C)c(OC(=O)c4ccccc4)cc(C(=O)N[C@@H]4C(=O)N[C@H](C(C)C)C(=O)N5CCC[C@@H]5C(=O)N(C)CC(=O)N(C)[C@@H](C(C)C)C(=O)O[C@@H]4C)c3nc-2c(C(=O)N[C@H]2C(=O)N[C@@H](C(C)C)C(=O)N3CCC[C@H]3C(=O)N(C)CC(=O)N(C)[C@H](C(C)C)C(=O)O[C@H]2C)c(N)c1=O |  |  |  |  | Not measurable | Not measurable | ED50 (P388 [10]): High and variable values; ED50 (P388 [11]): High and variable values |
| CCCCCCCCCCCNc1c(C(=O)N[C@H]2C(=O)N[C@@H](C(C)C)C(=O)N3CCC[C@H]3C(=O)N(C)CC(=O)N(C)[C@H](C(C)C)C(=O)O[C@H]2C)c2nc3c(C(=O)N[C@@H]4C(=O)N[C@H](C(C)C)C(=O)N5CCC[C@@H]5C(=O)N(C)CC(=O)N(C)[C@@H](C(C)C)C(=O)O[C@@H]4C)ccc(C)c3oc-2c(C)c1=O |  |  |  |  |  |  | ED50 (P388 [6]): Not measurable; ED50 (P388 [7]): Not measurable |
| Cc1c2oc3c(C)c(OC(=O)C45CC6CC(CC(C6)C4)C5)cc(C(=O)N[C@@H]4C(=O)N[C@H](C(C)C)C(=O)N5CCC[C@@H]5C(=O)N(C)CC(=O)N(C)[C@@H](C(C)C)C(=O)O[C@@H]4C)c3nc-2c(C(=O)N[C@H]2C(=O)N[C@@H](C(C)C)C(=O)N3CCC[C@H]3C(=O)N(C)CC(=O)N(C)[C@H](C(C)C)C(=O)O[C@H]2C)c(N)c1=O |  |  |  |  | Not measurable | Not measurable |  |
| CCCCCCCCCNc1c(C(=O)N[C@H]2C(=O)N[C@@H](C(C)C)C(=O)N3CCC[C@H]3C(=O)N(C)CC(=O)N(C)[C@H](C(C)C)C(=O)O[C@H]2C)c2nc3c(C(=O)N[C@@H]4C(=O)N[C@H](C(C)C)C(=O)N5CCC[C@@H]5C(=O)N(C)CC(=O)N(C)[C@@H](C(C)C)C(=O)O[C@@H]4C)ccc(C)c3oc-2c(C)c1=O |  |  |  |  |  |  | ED50 (P388 [6]): Not measurable; ED50 (P388 [7]): Not measurable |
| CCCCCCOc1cc(C(=O)N[C@@H]2C(=O)N[C@H](C(C)C)C(=O)N3CCC[C@@H]3C(=O)N(C)CC(=O)N(C)[C@@H](C(C)C)C(=O)O[C@@H]2C)c2nc3c(C(=O)N[C@H]4C(=O)N[C@@H](C(C)C)C(=O)N5CCC[C@H]5C(=O)N(C)CC(=O)N(C)[C@H](C(C)C)C(=O)O[C@H]4C)c(N)c(=O)c(C)c-3oc2c1C |  |  |  |  | Not measurable | Not measurable | ED50 (P388 [10]): High and variable values; ED50 (P388 [11]): High and variable values |
| CCCCCNc1c(C(=O)N[C@H]2C(=O)N[C@@H](C(C)C)C(=O)N3CCC[C@H]3C(=O)N(C)CC(=O)N(C)[C@H](C(C)C)C(=O)O[C@H]2C)c2nc3c(C(=O)N[C@@H]4C(=O)N[C@H](C(C)C)C(=O)N5CCC[C@@H]5C(=O)N(C)CC(=O)N(C)[C@@H](C(C)C)C(=O)O[C@@H]4C)ccc(C)c3oc-2c(C)c1=O |  |  |  |  |  |  | ED50 (P388 [6]): Not measurable; ED50 (P388 [7]): Not measurable |
| Cc1c2oc3c(C)c(OC(=O)c4ccc5ccccc5c4)cc(C(=O)N[C@@H]4C(=O)N[C@H](C(C)C)C(=O)N5CCC[C@@H]5C(=O)N(C)CC(=O)N(C)[C@@H](C(C)C)C(=O)O[C@@H]4C)c3nc-2c(C(=O)N[C@H]2C(=O)N[C@@H](C(C)C)C(=O)N3CCC[C@H]3C(=O)N(C)CC(=O)N(C)[C@H](C(C)C)C(=O)O[C@H]2C)c(N)c1=O |  |  |  |  | Not measurable | Not measurable | ED50 (P388 [10]): High and variable values; ED50 (P388 [11]): High and variable values |
| CCCCCCCCCNc1c(C(=O)N[C@@H]2C(=O)N[C@H](C(C)C)C(=O)N3CCC[C@H]3C(=O)N(C)CC(=O)N(C)[C@@H](C(C)C)C(=O)O[C@@H]2C)c2nc3c(C(=O)N[C@@H]4C(=O)N[C@H](C(C)C)C(=O)N5CCC[C@H]5C(=O)N(C)CC(=O)N(C)[C@@H](C(C)C)C(=O)O[C@@H]4C)ccc(C)c3oc-2c(C)c1=O | 11 (≈ 7.96 µM) |  | 1.8 | 10 |  |  |  |
| Cc1c2oc3c(C)ccc(C(=O)N[C@@H]4C(=O)N[C@H](C(C)C)C(=O)N5CCC[C@H]5C(=O)N(C)CC(=O)N(C)[C@@H](C(C)C)C(=O)O[C@@H]4C)c3nc-2c(C(=O)N[C@@H]2C(=O)N[C@H](C(C)C)C(=O)N3CCC[C@H]3C(=O)N(C)CC(=O)N(C)[C@@H](C(C)C)C(=O)O[C@@H]2C)c(NCCCCN)c1=O | 0.6 (≈ 0.452 µM) | 109 | 1.8 | 23 |  |  | EC50 (P388 [4]): 346 nM; EC50 (P388 [5]): 3300 nM |
| CCCCCCCOc1cc(C(=O)N[C@@H]2C(=O)N[C@H](C(C)C)C(=O)N3CCC[C@@H]3C(=O)N(C)CC(=O)N(C)[C@@H](C(C)C)C(=O)O[C@@H]2C)c2nc3c(C(=O)N[C@H]4C(=O)N[C@@H](C(C)C)C(=O)N5CCC[C@H]5C(=O)N(C)CC(=O)N(C)[C@H](C(C)C)C(=O)O[C@H]4C)c(N)c(=O)c(C)c-3oc2c1C |  |  |  |  | Not measurable | Not measurable | ED50 (P388 [10]): High and variable values; ED50 (P388 [11]): High and variable values |
| CCCCCCOc1cc(C(=O)N[C@@H]2C(=O)N[C@H](C(C)C)C(=O)N3CCC[C@H]3C(=O)N(C)CC(=O)N(C)[C@@H](C(C)C)C(=O)O[C@@H]2C)c2nc3c(C(=O)N[C@@H]4C(=O)N[C@H](C(C)C)C(=O)N5CCC[C@H]5C(=O)N(C)CC(=O)N(C)[C@@H](C(C)C)C(=O)O[C@@H]4C)c(N)c(=O)c(C)c-3oc2c1C | 2.5 (≈ 1.84 µM) | 24 | 0.9 | 13 |  |  |  |
